Measurements taken from ChEMBL document CHEMBL4251659, “Anti-Influenza Triterpene Saponins from the Bark of Burkea africana” (J Nat Prod, 2018).

Experiments:
[1] = test system: Influenza A virus H3N2; test: Antiviral activity against Influenza A virus H3N2 A/Hong Kong/68 infected in MDCK cells assessed as inhibition of virus-induced cytopathic effect after 48 hrs; assay type: functional, organism-based
In short: (§1)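 Run on 2-day-old confluent MDCK monolayers. Test concentrations reached a maximum of 100 μM for pure compounds and 100 μg/mL for extracts or fractions. Virus input gave complete CPE at 48 h post-infection, when inhibition was scored. Each concentration was tested twice. IC50 (50% inhibition of virus-induced CPE) is the mean of at least three experiments.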

[2] = test system: Influenza A virus; test: Antiviral activity against Influenza A virus H1N1 A/Jena/8178/09 infected in MDCK cells assessed as inhibition of virus-induced cytopathic effect after 48 hrs; assay type: functional, organism-based; in short: as §1
[3] = Selectivity index, ratio of CC50 for MDCK cells to IC50 for Influenza A virus H3N2 A/Hong Kong/68 infected in MDCK cells; assay type: toxicity, cell-based; settings: dog, read-out: Ratio CC50/IC50
In short: (§2)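 SI was calculated as CC50/IC50. CC50 was measured on 2-day-old confluent MDCK monolayers 72 h after sample addition, at a maximum of 100 μM for compounds or 100 μg/mL for extracts or fractions, with each concentration tested twice. IC50 came from the 48 h CPE inhibition assay. Both are means of at least three experiments.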

[4] = Selectivity index, ratio of CC50 for MDCK cells to IC50 for Influenza A virus H1N1 A/Jena/8178/09 infected in MDCK cells; assay type: toxicity, cell-based; settings: dog, read-out: Ratio CC50/IC50; in short: as §2

Row | SMILES | IC50 [1] | IC50 [2] | selectivity ratio [3] | selectivity ratio [4]
1 | C=C(C)[C@@H]1CC[C@]2(C(=O)O)CC[C@]3(C)[C@H](CC[C@@H]4[C@@]5(C)C[C@@H](O)[C@H](O[C@@H]6O[C@H](CO)[C@@H](O)[C@H](O)[C@H]6O[C@@H]6OC[C@@H](O)[C@H](O)[C@H]6O)C(C)(C)[C@@H]5CC[C@]43C)[C@@H]12 | Not Active |  |  | 
2 | C[C@H]1O[C@@H](O[C@H]2[C@H](O)[C@@H](O[C@@H]3OC[C@@H](O)[C@H](O)[C@H]3O)[C@H](O[C@H]3[C@H](O)C[C@]4(C)[C@H]5CC=C6[C@@H]7CC(C)(C)CC[C@]7(C(=O)O)CC[C@@]6(C)[C@]5(C)CC[C@H]4C3(C)C)O[C@@H]2CO)[C@@H](O)[C@@H](O)[C@@H]1O |  | Not Active |  | 
3 | CC1(C)C[C@H]2C3=CC[C@@H]4[C@@]5(C)CC[C@H](O)C(C)(C)[C@@H]5CC[C@@]4(C)[C@]3(C)CC[C@@]2(C(=O)O)C[C@H]1OC(=O)/C=C/c1ccccc1 |  |  | > 11 | > 15
4 | C=C(C)[C@@H]1CC[C@]2(C(=O)O)CC[C@]3(CO)[C@H](CC[C@@H]4[C@@]5(C)C[C@@H](O)[C@H](O[C@@H]6O[C@H](CO)[C@@H](O)[C@H](O)[C@H]6O[C@@H]6O[C@H](CO)[C@@H](O)[C@H](O)[C@H]6O)C(C)(C)[C@@H]5CC[C@]43C)[C@@H]12 | Not Active |  |  | 
5 | C=C(C)[C@@H]1CC[C@]2(C(=O)O)CC[C@]3(CO)[C@H](CC[C@@H]4[C@@]5(C)C[C@@H](O)[C@H](O)C(C)(C)[C@@H]5CC[C@]43C)[C@@H]12 | Not Active |  |  | 
6 | C=C(C)[C@@H]1CC[C@]2(C(=O)O)CC[C@]3(CO)[C@H](CC[C@@H]4[C@@]5(C)C[C@@H](O)[C@H](O[C@@H]6O[C@H](CO)[C@@H](O)[C@H](O)[C@H]6O[C@@H]6OC[C@@H](O)[C@H](O)[C@H]6O)C(C)(C)[C@@H]5CC[C@]43C)[C@@H]12 | Not Active | Not Active |  | 
7 | CC1(C)C[C@H]2C3=CC[C@@H]4[C@@]5(C)C[C@@H](O)[C@H](O)C(C)(C)[C@@H]5CC[C@@]4(C)[C@]3(C)CC[C@@]2(C(=O)O)C[C@H]1OC(=O)/C=C/c1ccccc1 |  |  | > 9 | > 14
8 | C=C(C)[C@@H]1CC[C@]2(C(=O)O)CC[C@]3(C)[C@H](CC[C@@H]4[C@@]5(C)C[C@@H](O)[C@H](O)C(C)(C)[C@@H]5CC[C@]43C)[C@@H]12 [ALPHITOLIC ACID] | Not Active | Not Active |  | 
9 | CC1(C)CC[C@]2(C(=O)O)CC[C@]3(C)C(=CC[C@@H]4[C@@]5(C)C[C@@H](O)[C@H](O)C(C)(C)[C@@H]5CC[C@]43C)[C@@H]2C1 [MASLINIC ACID] | Not Active | Not Active |  | 
